{"source": "paper PMC5488297", "about": "(Chemistry (Weinheim an Der Bergstrasse, Germany), 2017)", "key": {"[1]": {"tested_on": "U87 (αVβ3+) and U87 β3‐KO (αVβ3−) cells", "experiment": "Targeting index / selectivity between U87 β3‐KO and U87 cells", "assay_type": "cell-based, human", "conditions": "for Targeting index (TI): [IC50(αVβ3−)/IC50(αVβ3+)]conjugate/[IC50(αVβ3−)/IC50(αVβ3+)]paclitaxel", "method_in_brief": "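The targeting index uses IC50s from the 144 h CellTiter-Glo ATP viability assay on the isogenic U87 and U87 β3-KO (CRISPR-Cas9 β3 deletion) pair. The ratio IC50(β3-KO)/IC50(U87) for the conjugate is divided by the same ratio for free paclitaxel tested in parallel under identical conditions.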"}, "[2]": {"tested_on": "U87 (αVβ3+) human glioblastoma cells", "experiment": "Anti‐proliferative activity, CellTiter-Glo ATP cell viability, U87", "assay_type": "cell-based", "conditions": "144 h", "method_in_brief": "(§1)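 U87 human glioblastoma cells were used alongside an isogenic U87 clone with the β3 integrin subunit gene deleted by CRISPR-Cas9. Absence of αVβ3 was confirmed by flow cytometry using anti-αVβ3 antibody LM609 plus a fluorescent secondary antibody. Cells were exposed to increasing concentrations of test compound for 144 h, with free paclitaxel run in parallel. Viability was read as cellular ATP by CellTiter-Glo. IC50 was taken as the concentration giving 50 % inhibition of viability.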"}, "[3]": {"tested_on": "U87 β3‐KO (αVβ3−) cells", "experiment": "Anti‐proliferative activity, CellTiter-Glo ATP cell viability, U87 β3‐KO", "assay_type": "cell-based", "conditions": "Homo sapiens, 144 h", "method_in_brief": "as §1"}, "[4]": {"tested_on": "integrin‐mediated cell infiltration processes", "conditions": "cited from earlier work"}, "[5]": {"tested_on": "FAK/Akt integrin‐activated transduction pathway", "conditions": "cited from earlier work"}, "[6]": {"biological_target": "purified αVβ3 receptor (Homo sapiens, UniProt P05106+P06756)", "sequence (P06756 891-1048)": "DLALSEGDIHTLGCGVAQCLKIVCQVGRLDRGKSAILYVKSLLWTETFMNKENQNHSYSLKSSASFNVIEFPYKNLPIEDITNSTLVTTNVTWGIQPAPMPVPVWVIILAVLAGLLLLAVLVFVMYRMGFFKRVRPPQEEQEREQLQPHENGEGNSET", "sequence (P06756 31-889)": "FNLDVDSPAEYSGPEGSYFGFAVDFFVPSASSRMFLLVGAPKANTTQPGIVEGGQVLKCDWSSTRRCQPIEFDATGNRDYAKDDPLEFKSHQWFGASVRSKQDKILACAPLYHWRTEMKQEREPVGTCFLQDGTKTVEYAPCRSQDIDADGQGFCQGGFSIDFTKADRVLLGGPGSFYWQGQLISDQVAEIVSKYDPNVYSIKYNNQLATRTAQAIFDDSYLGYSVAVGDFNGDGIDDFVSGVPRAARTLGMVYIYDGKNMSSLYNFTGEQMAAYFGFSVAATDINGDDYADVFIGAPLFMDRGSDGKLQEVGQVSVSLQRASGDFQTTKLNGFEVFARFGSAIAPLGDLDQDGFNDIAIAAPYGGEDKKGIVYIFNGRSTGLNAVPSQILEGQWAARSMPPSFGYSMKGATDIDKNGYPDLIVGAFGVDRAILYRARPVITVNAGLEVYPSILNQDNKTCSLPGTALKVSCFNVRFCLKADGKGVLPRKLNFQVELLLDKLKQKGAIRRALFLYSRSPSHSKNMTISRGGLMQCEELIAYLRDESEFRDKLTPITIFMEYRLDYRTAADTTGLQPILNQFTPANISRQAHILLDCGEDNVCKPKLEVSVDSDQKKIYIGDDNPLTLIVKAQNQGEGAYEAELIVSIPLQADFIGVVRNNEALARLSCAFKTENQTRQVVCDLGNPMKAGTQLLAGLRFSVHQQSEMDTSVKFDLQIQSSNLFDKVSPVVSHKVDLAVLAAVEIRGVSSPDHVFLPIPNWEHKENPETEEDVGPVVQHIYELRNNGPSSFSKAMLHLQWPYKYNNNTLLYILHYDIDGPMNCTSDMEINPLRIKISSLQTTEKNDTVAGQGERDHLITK", "sequence (P05106 27-788)": "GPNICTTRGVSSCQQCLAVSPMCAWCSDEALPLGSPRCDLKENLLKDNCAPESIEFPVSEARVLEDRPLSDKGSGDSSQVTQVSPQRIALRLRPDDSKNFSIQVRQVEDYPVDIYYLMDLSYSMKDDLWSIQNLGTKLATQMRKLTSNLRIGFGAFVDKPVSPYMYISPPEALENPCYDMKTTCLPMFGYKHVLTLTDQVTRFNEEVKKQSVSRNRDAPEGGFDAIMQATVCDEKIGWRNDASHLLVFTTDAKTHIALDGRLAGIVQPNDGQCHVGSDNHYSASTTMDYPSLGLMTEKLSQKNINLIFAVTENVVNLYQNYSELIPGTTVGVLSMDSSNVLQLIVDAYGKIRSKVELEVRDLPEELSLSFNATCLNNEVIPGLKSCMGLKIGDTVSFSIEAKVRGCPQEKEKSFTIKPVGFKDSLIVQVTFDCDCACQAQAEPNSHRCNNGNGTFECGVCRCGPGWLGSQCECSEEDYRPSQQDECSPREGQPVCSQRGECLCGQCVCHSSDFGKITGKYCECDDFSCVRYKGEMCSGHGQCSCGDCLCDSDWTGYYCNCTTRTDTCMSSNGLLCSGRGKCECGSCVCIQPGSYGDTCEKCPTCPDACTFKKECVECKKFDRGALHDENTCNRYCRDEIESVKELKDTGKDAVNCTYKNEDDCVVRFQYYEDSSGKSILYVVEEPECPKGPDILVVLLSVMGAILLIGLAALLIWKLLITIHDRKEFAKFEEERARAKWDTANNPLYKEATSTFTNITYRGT", "experiment": "Inhibition of biotinylated vitronectin binding to purified αVβ3 receptor"}}}
{"molecule": "CC(=O)O[C@H]1C(=O)[C@@]2(C)[C@H]([C@H](OC(=O)c3ccccc3)[C@]3(O)C[C@H](OC(=O)[C@H](O)[C@@H](NC(=O)c4ccccc4)c4ccccc4)C(C)=C1C3(C)C)[C@]1(OC(C)=O)CO[C@@H]1C[C@@H]2O", "note": "[Paclitaxel]", "values": [{"measurement": "times more effective on U87 β3‐KO cells (than on U87)", "setting": "[1]; 144 h", "value": 2.3, "unit": "times"}, {"measurement": "Targeting index (TI)", "setting": "[1]; 144 h", "value": 1}, {"measurement": "IC50", "setting": "[2]", "value": 0.64, "unit": "nM"}, {"measurement": "IC50", "setting": "[3]", "value": 0.28, "unit": "nM"}]}
{"molecule": "cyclo[DKP‐isoDGR] [compound 1]", "values": [{"measurement": "effect on integrin‐mediated cell infiltration processes", "setting": "[4]", "value": "inhibitory effects"}, {"measurement": "effect on FAK/Akt integrin‐activated transduction pathway", "setting": "[5]", "value": "inhibitory effects"}]}
{"molecule": "CC(=O)O[C@H]1C(=O)[C@@]2(C)[C@H]([C@H](OC(=O)c3ccccc3)[C@]3(O)C[C@H](OC(=O)[C@H](OC(=O)N(C)CCN(C)C(=O)OCc4ccc(NC(=O)[C@H](C)NC(=O)[C@@H](NC(=O)CCCC(=O)NCc5ccc(CN6C(=O)[C@H]7CC(=O)N[C@@H](CCCNC(=N)N)C(=O)NCC(=O)N[C@@H](CC(=O)O)C(=O)NC[C@H]6C(=O)N7)cc5)C(C)C)cc4)[C@@H](NC(=O)c4ccccc4)c4ccccc4)C(C)=C1C3(C)C)[C@]1(OC(C)=O)CO[C@@H]1C[C@@H]2O", "note": "[compound 4, cyclo[DKP‐RGD]‐Val‐Ala‐PTX]", "values": [{"measurement": "Targeting index (TI)", "setting": "[1]; 144 h", "value": 2.4}, {"measurement": "IC50", "setting": "[6]", "value": "13.3 ± 3.6", "unit": "nM"}]}
{"molecule": "CC(=O)O[C@H]1C(=O)[C@@]2(C)[C@H]([C@H](OC(=O)c3ccccc3)[C@]3(O)C[C@H](OC(=O)[C@H](OC(=O)N(C)CCN(C)C(=O)OCc4ccc(NC(=O)[C@H](C)NC(=O)[C@@H](NC(=O)CCCC(=O)NCc5ccc(CN6C(=O)[C@H]7CC(=O)N[C@H](C(=O)O)CC(=O)NCC(=O)N[C@@H](CCCNC(=N)N)C(=O)NC[C@H]6C(=O)N7)cc5)C(C)C)cc4)[C@@H](NC(=O)c4ccccc4)c4ccccc4)C(C)=C1C3(C)C)[C@]1(OC(C)=O)CO[C@@H]1C[C@@H]2O", "note": "[compound 2, cyclo[DKP‐isoDGR]‐Val‐Ala‐PTX]", "values": [{"measurement": "Targeting index (TI)", "setting": "[1]; 144 h", "value": 9.9}, {"measurement": "targeting ability (in words)", "setting": "[1]; two isogenic cancer cell lines expressing integrin αVβ3 at different levels", "value": "notable targeting ability"}, {"measurement": "IC50", "setting": "[6]", "value": "11 ± 0.2", "unit": "nM"}, {"measurement": "affinity for the purified integrin αVβ3 receptor (in words)", "setting": "[6]", "value": "low nanomolar affinity"}]}
